Experimental data as given in ChEMBL document CHEMBL3822431, “Hydroxychalcone inhibitors of Streptococcus mutans glucosyl transferases and biofilms as potential anticaries agents” (Bioorg Med Chem Lett, 2016).
The source made the active and inactive calls. The calls are words filed in the database; no cut-off is given here.

Assays:
[1] = target: T1, Glucosyltransferase-I (Streptococcus mutans serotype c (strain ATCC 700610 / UA159)) (UniProt P08987); test: Inhibition of Wild-type Streptococcus mutans UA159 glucosyltransferase B at 50 uM by coomassie blue staining based SDS-PAGE method
T1 sequence (whole entry): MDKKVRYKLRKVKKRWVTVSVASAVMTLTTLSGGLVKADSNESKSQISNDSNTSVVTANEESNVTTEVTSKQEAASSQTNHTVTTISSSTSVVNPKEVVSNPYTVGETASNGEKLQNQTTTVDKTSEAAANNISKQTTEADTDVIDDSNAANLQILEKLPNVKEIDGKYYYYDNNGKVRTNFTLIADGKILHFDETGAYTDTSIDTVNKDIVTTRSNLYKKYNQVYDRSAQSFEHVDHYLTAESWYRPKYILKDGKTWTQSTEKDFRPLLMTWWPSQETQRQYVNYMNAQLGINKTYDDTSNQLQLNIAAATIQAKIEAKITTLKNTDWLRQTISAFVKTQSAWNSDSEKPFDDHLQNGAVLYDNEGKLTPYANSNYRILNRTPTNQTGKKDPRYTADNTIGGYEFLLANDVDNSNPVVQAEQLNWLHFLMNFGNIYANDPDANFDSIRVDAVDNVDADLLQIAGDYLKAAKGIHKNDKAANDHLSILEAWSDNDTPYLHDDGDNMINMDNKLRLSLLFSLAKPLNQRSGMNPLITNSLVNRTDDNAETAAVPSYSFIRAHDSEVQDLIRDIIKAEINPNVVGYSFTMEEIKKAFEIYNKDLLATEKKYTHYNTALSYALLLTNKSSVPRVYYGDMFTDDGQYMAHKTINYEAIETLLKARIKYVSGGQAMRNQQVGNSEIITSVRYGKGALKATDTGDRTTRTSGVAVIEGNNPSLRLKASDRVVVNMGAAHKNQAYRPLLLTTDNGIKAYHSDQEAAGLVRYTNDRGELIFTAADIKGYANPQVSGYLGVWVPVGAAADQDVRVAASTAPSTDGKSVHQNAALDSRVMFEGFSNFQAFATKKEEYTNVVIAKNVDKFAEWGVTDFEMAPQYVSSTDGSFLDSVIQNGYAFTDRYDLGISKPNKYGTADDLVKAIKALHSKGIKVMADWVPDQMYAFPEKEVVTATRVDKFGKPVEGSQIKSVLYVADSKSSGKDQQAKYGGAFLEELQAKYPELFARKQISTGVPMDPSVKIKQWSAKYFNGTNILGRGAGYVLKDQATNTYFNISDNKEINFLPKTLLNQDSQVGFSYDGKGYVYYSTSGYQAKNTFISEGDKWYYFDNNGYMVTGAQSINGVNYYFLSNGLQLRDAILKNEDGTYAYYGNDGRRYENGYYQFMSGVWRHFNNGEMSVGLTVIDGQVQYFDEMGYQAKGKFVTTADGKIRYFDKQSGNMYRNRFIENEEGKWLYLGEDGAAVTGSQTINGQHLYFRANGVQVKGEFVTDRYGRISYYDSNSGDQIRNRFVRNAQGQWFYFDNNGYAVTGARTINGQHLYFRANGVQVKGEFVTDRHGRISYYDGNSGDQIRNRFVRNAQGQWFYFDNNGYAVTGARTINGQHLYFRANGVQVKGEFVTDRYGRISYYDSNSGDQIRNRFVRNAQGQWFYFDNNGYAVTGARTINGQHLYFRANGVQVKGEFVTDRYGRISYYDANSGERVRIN
How it was run: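 Compound (50 µM) added to overnight S. mutans UA159 wild-type cultures; Gtfs collected and concentrated from supernatants, run on SDS-PAGE in duplicate; one gel Coomassie blue stained for protein levels.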

Streptococcus mutans = test: Inhibition of biofilm formation of Streptococcus mutans UA159 after 16 hrs by crystal violet staining based serial dilution method; assay type: functional, organism-based; conditions: Streptococcus mutans, UA159, 16 h
How it was run: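 S. mutans UA159 co-incubated with compound at various concentrations; biofilm quantified by crystal violet protocol, read at OD562.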

| Structure (SMILES) | inhibition [1] | IC50 (Streptococcus mutans) |
| --- | --- | --- |
| O=C(/C=C\c1ccc(O)cc1O)c1cccc(O)c1 | Active | 44 µM |
| O=C(/C=C\c1ccc(O)cc1O)c1ccc(O)cc1 | Active | 77 µM |

Further lines, results first:

| inhibition [1] | IC50 (Streptococcus mutans) | Structure (SMILES) |
| --- | --- | --- |
| Active |  | O=C(/C=C/c1cc(O)c(O)cc1O)c1ccccc1O (stereo in doubt; 18c) |
| Active | 162 µM | O=C(/C=C/c1ccc(O)cc1O)c1ccc(O)cc1 |
| Active |  | O=C(/C=C/c1ccc(O)cc1O)c1cccc(O)c1 (stereo in doubt; 9a) |
